Reference: ChEMBL document CHEMBL5338733, “Heterobifunctional Ligase Recruiters Enable pan-Degradation of Inhibitor of Apoptosis Proteins” (J Med Chem, 2023)
pIC50: −log10 of the molar value. Values belong to the molecule of their own block, whether it stands above or below them. Active and inactive are the calls of the source. No cut-off for these calls is given here.

Experiments:
HEL = experiment: Cytotoxicity against human HEL cells assessed as reduction in cell viability measured after 96 hrs in presence of TNF-alpha by CellTiter-Glo luminescent assay; format: functional, cell-based
Summary of the method: (§1)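 Cells kept in RPMI-1640 with 10% FBS, 1% penicillin/streptomycin and 1% L-glutamine at 37 °C, 5% CO2. Seeded with compounds and incubated 96 h at 37 °C with TNF-α at 1 ng/mL. Viability read by CellTiter-Glo luminescence and normalized to DMSO-treated control. Mean ± SD of biological triplicates.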

[1] = molecular target: E3 ubiquitin-protein ligase XIAP (Homo sapiens) (UniProt P98170); experiment: Induction of XIAP degradation in human MM1.S cells at 1 uM incubated for 16 hrs by western blot analysis; format: cell-based
Sequence of E3 ubiquitin-protein ligase XIAP (Homo sapiens) (P98170 whole entry): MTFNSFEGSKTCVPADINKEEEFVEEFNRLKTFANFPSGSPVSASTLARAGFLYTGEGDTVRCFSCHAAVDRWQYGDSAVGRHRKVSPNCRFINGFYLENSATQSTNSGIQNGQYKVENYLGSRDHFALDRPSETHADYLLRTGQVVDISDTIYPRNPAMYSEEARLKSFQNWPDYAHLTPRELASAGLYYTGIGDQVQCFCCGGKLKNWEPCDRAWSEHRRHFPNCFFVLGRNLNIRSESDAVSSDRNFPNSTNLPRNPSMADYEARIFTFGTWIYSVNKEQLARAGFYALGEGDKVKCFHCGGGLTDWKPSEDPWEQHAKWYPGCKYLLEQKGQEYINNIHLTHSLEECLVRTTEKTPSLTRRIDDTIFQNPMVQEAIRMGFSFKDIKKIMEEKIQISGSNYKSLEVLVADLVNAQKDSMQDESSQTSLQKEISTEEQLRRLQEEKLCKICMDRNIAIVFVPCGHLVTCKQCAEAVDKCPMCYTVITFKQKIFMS
Summary of the method: (§2)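 MM.1S cells treated 16 h at the stated concentration. Lysed, run on SDS-PAGE and transferred to PVDF. Probed with primary antibodies overnight at 4 °C, then HRP secondaries, with ECL detection. Band densitometry normalized to loading control and to DMSO-treated cells. Averages of at least three independent experiments.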

MOLM-13 = experiment: Cytotoxicity against human MOLM-13 cells assessed as reduction in cell viability measured after 96 hrs in presence of TNF-alpha by CellTiter-Glo luminescent assay; format: functional, cell-based; settings: MOLM-13, 96 h; summary of the method: as §1
[2] = molecular target: Baculoviral IAP repeat-containing protein 3 (Homo sapiens) (UniProt Q13489); experiment: Induction of cIAP2 degradation in human MM1.S cells at 1 uM incubated for 16 hrs by western blot analysis; format: cell-based; summary of the method: as §2
Sequence of Baculoviral IAP repeat-containing protein 3 (Homo sapiens) (Q13489 whole entry): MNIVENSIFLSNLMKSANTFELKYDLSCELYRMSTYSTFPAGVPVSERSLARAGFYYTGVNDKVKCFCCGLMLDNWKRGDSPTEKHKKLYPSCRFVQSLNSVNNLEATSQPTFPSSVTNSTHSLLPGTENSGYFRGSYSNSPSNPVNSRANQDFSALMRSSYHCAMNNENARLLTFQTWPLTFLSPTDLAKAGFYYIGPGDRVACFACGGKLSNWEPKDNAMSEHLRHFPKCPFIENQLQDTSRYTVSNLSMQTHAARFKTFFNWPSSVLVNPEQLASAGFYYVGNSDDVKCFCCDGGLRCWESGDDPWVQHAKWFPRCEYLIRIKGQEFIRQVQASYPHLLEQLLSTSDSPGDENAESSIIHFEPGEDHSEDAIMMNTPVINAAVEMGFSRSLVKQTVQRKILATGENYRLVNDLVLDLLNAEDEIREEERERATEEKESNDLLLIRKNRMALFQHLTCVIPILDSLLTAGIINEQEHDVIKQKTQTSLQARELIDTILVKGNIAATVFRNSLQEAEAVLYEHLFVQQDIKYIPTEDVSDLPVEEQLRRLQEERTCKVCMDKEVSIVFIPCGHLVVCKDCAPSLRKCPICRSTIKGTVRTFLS

JJN-3 = experiment: Cytotoxicity against human JJN-3 cells assessed as reduction in cell viability measured after 96 hrs in presence of TNF-alpha by CellTiter-Glo luminescent assay; format: functional, cell-based; settings: JJN-3, 96 h; summary of the method: as §1
K562 = experiment: Cytotoxicity against human K562 cells assessed as reduction in cell viability measured after 96 hrs in presence of TNF-alpha by CellTiter-Glo luminescent assay; format: functional, cell-based; settings: K562, 96 h; summary of the method: as §1
RPMI-8226 = experiment: Cytotoxicity against human RPMI-8226 cells assessed as reduction in cell viability measured after 96 hrs in presence of TNF-alpha by CellTiter-Glo luminescent assay; format: functional, cell-based; settings: RPMI-8226, 96 h; summary of the method: as §1
SUD4 = experiment: Cytotoxicity against human SU-DHL-4 cells assessed as reduction in cell viability measured after 96 hrs in presence of TNF-alpha by CellTiter-Glo luminescent assay; format: functional, cell-based; settings: SU-DHL-4, 96 h; summary of the method: as §1
[3] = molecular target: von Hippel-Lindau disease tumor suppressor (Homo sapiens) (UniProt P40337); experiment: Induction of VHL19 degradation in human MM1.S cells at 1 uM incubated for 16 hrs by western blot analysis; format: cell-based; summary of the method: as §2
Sequence of von Hippel-Lindau disease tumor suppressor (Homo sapiens) (P40337 whole entry, looked up): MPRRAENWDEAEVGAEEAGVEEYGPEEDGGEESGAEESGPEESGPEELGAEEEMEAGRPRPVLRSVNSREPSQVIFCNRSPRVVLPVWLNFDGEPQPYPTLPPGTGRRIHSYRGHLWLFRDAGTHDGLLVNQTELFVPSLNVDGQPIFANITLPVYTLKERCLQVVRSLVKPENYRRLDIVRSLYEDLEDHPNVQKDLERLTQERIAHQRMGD

[4] = molecular target: Baculoviral IAP repeat-containing protein 2 (Homo sapiens) (UniProt Q13490); experiment: Induction of cIAP1 degradation in human MM1.S cells at 1 uM incubated for 16 hrs by western blot analysis; format: cell-based; summary of the method: as §2
Sequence of Baculoviral IAP repeat-containing protein 2 (Homo sapiens) (Q13490 whole entry): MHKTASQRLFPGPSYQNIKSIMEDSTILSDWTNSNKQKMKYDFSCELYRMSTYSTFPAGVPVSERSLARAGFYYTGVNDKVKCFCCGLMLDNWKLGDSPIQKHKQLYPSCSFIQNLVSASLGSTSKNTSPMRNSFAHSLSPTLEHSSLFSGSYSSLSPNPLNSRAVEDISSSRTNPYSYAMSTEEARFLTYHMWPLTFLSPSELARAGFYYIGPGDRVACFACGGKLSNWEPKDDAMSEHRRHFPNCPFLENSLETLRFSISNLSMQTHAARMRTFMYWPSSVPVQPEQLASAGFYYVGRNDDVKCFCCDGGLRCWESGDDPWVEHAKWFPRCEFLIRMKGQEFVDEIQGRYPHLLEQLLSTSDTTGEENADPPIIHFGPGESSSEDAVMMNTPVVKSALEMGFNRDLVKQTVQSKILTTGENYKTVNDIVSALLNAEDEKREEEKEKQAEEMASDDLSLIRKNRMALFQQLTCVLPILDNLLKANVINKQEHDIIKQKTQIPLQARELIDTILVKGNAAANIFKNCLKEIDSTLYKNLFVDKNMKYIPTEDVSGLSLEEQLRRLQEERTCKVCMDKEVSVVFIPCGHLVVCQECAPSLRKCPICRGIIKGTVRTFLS

SU-DHL-6 = experiment: Cytotoxicity against human SU-DHL-6 cells assessed as reduction in cell viability measured after 96 hrs in presence of TNF-alpha by CellTiter-Glo luminescent assay; format: functional, cell-based; settings: SU-DHL-6, 96 h
Summary of the method: (§3)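 Cells seeded with compound at indicated concentrations ± TNF-α 1 ng/mL, incubated 96 h at 37 °C; viability by CellTiter-Glo luminescence, normalized to DMSO control; mean ± SD of biological triplicates. NCI-H929 cultured in RPMI-1640/10% FBS with 2-mercaptoethanol and sodium pyruvate; other lines in RPMI-1640/10% FBS, 37 °C, 5% CO2.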

[5] = molecular target: Baculoviral IAP repeat-containing protein 3 (Homo sapiens) (UniProt Q13489); experiment: Induction of cIAP2 degradation in human MM1.S cells assessed as remaining protein level at 0.1 uM incubated for 16 hrs by western blot analysis; format: cell-based
Summary of the method: (§4)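 Lysed, run on SDS-PAGE and transferred to PVDF. Probed with primary antibodies overnight at 4 °C, then HRP secondaries, with ECL detection. Band densitometry normalized to loading control and to DMSO-treated cells. Averages of at least three independent experiments.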

[6] = molecular target: Baculoviral IAP repeat-containing protein 2 (Homo sapiens) (UniProt Q13490); experiment: Induction of cIAP1 degradation in human MM1.S cells assessed as remaining protein level at 0.1 uM incubated for 16 hrs by western blot analysis; format: cell-based; summary of the method: as §4
[7] = molecular target: von Hippel-Lindau disease tumor suppressor (Homo sapiens) (UniProt P40337); experiment: Induction of VHL30 degradation in human MM1.S cells at 1 uM incubated for 16 hrs by western blot analysis; format: cell-based; summary of the method: as §2
DB = experiment: Cytotoxicity against human DB cells assessed as reduction in cell viability measured after 96 hrs in presence of TNF-alpha by CellTiter-Glo luminescent assay; format: functional, cell-based; summary of the method: as §1
[8] = molecular target: von Hippel-Lindau disease tumor suppressor (Homo sapiens) (UniProt P40337); experiment: Induction of VHL30 degradation in human MM1.S cells assessed as remaining protein level at 0.1 uM incubated for 16 hrs by western blot analysis; format: cell-based; summary of the method: as §2
NCI-H929 = experiment: Cytotoxicity against human NCI-H929 cells assessed as reduction in cell viability measured after 96 hrs in presence of TNF-alpha by CellTiter-Glo luminescent assay; format: functional, cell-based; settings: NCI-H929, 96 h; summary of the method: as §3
[9] = molecular target: E3 ubiquitin-protein ligase XIAP (Homo sapiens) (UniProt P98170); experiment: Induction of XIAP degradation in human MM1.S cells at 100 nM incubated for 3 hrs by diaPASEF-based analysis; format: cell-based
Summary of the method: (§5)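 MM.1S cells exposed to DMSO or 0.1 μM compound for 3 h, then washed with PBS and snap-frozen. Lysed in 8 M urea/EPPS pH 8.5 buffer. 50 μg protein reduced, alkylated, precipitated, then digested with LysC and trypsin. Analysed by diaPASEF on timsTOF Pro2. Missing values imputed from a Gaussian distribution; log2 fold change versus DMSO with limma statistics.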

[10] = molecular target: Baculoviral IAP repeat-containing protein 2 (Homo sapiens) (UniProt Q13490); experiment: Induction of cIAP1 degradation in human MM1.S cells at 100 nM incubated for 3 hrs by diaPASEF-based analysis; format: cell-based; summary of the method: as §5
[11] = molecular target: Protein cereblon/Baculoviral IAP repeat-containing protein 3 (Homo sapiens) (UniProt Q13489+Q96SW2); experiment: PROTAC activity at CRBN/IAP in human MM1.S cells assessed as induction of cIAP2 degradation at 100 nM incubated for 3 hrs by diaPASEF-based analysis; format: cell-based; summary of the method: as §5
Sequence of Protein cereblon/Baculoviral IAP repeat-containing protein 3 (Homo sapiens) (Q13489 whole entry, looked up): as the sequence (Q13489 whole entry) above
Sequence of Protein cereblon/Baculoviral IAP repeat-containing protein 3 (Homo sapiens) (Q96SW2 whole entry, looked up): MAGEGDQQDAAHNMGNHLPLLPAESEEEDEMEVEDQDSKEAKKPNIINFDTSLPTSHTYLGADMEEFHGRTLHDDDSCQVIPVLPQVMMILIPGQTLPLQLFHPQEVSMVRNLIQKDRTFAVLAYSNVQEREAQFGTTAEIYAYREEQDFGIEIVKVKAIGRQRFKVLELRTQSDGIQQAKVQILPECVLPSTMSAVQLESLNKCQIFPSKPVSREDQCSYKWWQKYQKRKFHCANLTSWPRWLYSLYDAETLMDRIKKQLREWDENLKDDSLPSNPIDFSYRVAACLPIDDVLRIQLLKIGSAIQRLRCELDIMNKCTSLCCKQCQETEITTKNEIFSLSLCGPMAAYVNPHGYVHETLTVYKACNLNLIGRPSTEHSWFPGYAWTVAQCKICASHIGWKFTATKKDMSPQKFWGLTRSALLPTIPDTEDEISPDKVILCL

[12] = molecular target: Protein cereblon/E3 ubiquitin-protein ligase XIAP (Homo sapiens) (UniProt P98170+Q96SW2); experiment: PROTAC activity at CRBN/IAP in human MM1.S cells assessed as induction of XIAP degradation at 0.1 uM incubated for 3 hrs by diaPASEF-based proteomics analysis; format: cell-based; summary of the method: as §5
Sequence of Protein cereblon/E3 ubiquitin-protein ligase XIAP (Homo sapiens) (P98170 whole entry, looked up): as the sequence (P98170 whole entry) above
Sequence of Protein cereblon/E3 ubiquitin-protein ligase XIAP (Homo sapiens) (Q96SW2 whole entry, looked up): as the sequence (Q96SW2 whole entry, looked up) above

[13] = molecular target: Cereblon/Ikaros (Homo sapiens) (UniProt Q96SW2+Q13422); experiment: PROTAC activity at CRBN/IKZF1 in human MM1.S cells assessed as induction of IKZF1 degradation at 100 nM incubated for 3 hrs by diaPASEF-based analysis; format: cell-based; summary of the method: as §5
[14] = molecular target: Protein cereblon/Zinc finger protein Aiolos (Homo sapiens) (UniProt Q96SW2+Q9UKT9); experiment: PROTAC activity at CRBN/IKZF3 in human MM1.S cells assessed as induction of IKZF3 degradation at 100 nM incubated for 3 hrs by diaPASEF-based analysis; format: cell-based; summary of the method: as §5
Sequence of Protein cereblon/Zinc finger protein Aiolos (Homo sapiens) (Q96SW2 whole entry, looked up): as above
Sequence of Protein cereblon/Zinc finger protein Aiolos (Homo sapiens) (Q9UKT9 whole entry, looked up): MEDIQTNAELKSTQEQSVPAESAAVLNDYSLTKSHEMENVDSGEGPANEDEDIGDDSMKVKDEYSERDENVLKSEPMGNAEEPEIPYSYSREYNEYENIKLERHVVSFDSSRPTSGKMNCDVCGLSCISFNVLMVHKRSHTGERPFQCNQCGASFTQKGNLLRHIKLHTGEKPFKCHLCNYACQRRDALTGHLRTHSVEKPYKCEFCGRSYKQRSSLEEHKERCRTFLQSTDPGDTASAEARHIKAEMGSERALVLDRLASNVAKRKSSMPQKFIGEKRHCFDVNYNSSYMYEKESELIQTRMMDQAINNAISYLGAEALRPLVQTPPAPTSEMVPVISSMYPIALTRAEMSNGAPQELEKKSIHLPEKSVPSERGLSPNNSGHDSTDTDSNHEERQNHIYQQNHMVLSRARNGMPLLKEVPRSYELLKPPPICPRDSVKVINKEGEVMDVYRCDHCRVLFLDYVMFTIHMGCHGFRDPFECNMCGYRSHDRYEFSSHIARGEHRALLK

[15] = molecular target: Protein cereblon/Baculoviral IAP repeat-containing protein 2 (Homo sapiens) (UniProt Q13490+Q96SW2); experiment: PROTAC activity at CRBN/IAP in human MM1.S cells assessed as induction of cIAP1 degradation at 100 nM incubated for 3 hrs by diaPASEF-based analysis; format: cell-based; summary of the method: as §5
Sequence of Protein cereblon/Baculoviral IAP repeat-containing protein 2 (Homo sapiens) (Q13490 whole entry, looked up): as the sequence (Q13490 whole entry) above
Sequence of Protein cereblon/Baculoviral IAP repeat-containing protein 2 (Homo sapiens) (Q96SW2 whole entry, looked up): as the sequence (Q96SW2 whole entry, looked up) above

[16] = molecular target: von Hippel-Lindau disease tumor suppressor (Homo sapiens) (UniProt P40337); experiment: Induction of VHL degradation in human MM1.S cells at 100 nM incubated for 3 hrs by diaPASEF-based analysis; format: cell-based; summary of the method: as §5
[17] = molecular target: Protein cereblon-IAP (Homo sapiens) (UniProt P98170+Q13489+Q13490+Q96SW2); experiment: PROTAC activity at CRBN/IAP in human MM1.S cells assessed as induction of CRBN degradation at 100 nM incubated for 3 hrs by diaPASEF-based analysis; format: cell-based; summary of the method: as §5
Sequence of Protein cereblon-IAP (Homo sapiens) (P98170 whole entry, looked up): as the sequence (P98170 whole entry) above
Sequence of Protein cereblon-IAP (Homo sapiens) (Q13489 whole entry, looked up): as the sequence (Q13489 whole entry) above
Sequence of Protein cereblon-IAP (Homo sapiens) (Q13490 whole entry, looked up): as the sequence (Q13490 whole entry) above
Sequence of Protein cereblon-IAP (Homo sapiens) (Q96SW2 whole entry, looked up): as the sequence (Q96SW2 whole entry, looked up) above

Activity [1]: inactive
Activity [2]: inactive
Activity [3]: inactive
Activity [4]: inactive
Activity [5]: 81%
Activity [6]: 95%
Activity [7]: inactive
Activity [8]: 95%
SMILES: Cc1ncsc1-c1ccc(CNC(=O)[C@@H]2C[C@@H](O)CN2C(=O)[C@@H](NC(=O)C2(C#N)CC2)C(C)(C)C)cc1
pIC50 (HEL): < 5.00
pIC50 (MOLM-13): < 5.00
pIC50 (JJN-3): < 5.00
pIC50 (K562): < 5.00
pIC50 (RPMI-8226): < 5.00
pIC50 (SUD4): < 5.00
pIC50 (SU-DHL-6): < 5.00
pIC50 (DB): < 5.00
pIC50 (NCI-H929): < 5.00

Activity [9]: inactive
Activity [10]: Active
SMILES: CN[C@@H](C)C(=O)N[C@@H](C(=O)N1CCC[C@H]1C(=O)N[C@@H]1c2ccccc2C[C@@H]1OCC#CC#CCO[C@H]1Cc2ccccc2[C@H]1NC(=O)[C@@H]1CCCN1C(=O)[C@H](NC(=O)[C@H](C)NC)C1CCCCC1)C1CCCCC1

Activity [11]: inactive
Activity [12]: Active
Activity [13]: inactive
Activity [14]: inactive
Activity [15]: inactive
Activity [16]: inactive
Activity [17]: inactive
SMILES: CN[C@@H](C)C(=O)N[C@H](C(=O)N1C[C@@H](Oc2cccc(OCCCCCCOCCCCCCOCCCCCCNc3cccc4c3C(=O)N(C3CCC(=O)NC3=O)C4=O)c2)C[C@H]1C(=O)N[C@@H]1CCCc2ccccc21)C1CCCCC1 (stereo partly specified)
